Measured values from article PMC5125022 (ACS chemical neuroscience, 2016).
Several values for one entry are separate records, joined by “and”; a condition that tells them apart may be missing. Equal values may be shown once. Read-outs that look alike come from different tables or passages of the source.

Assays:
[1] = target: DOR (Homo sapiens, UniProt P41143); test: [35S]GTPγS-binding assay in DOR-expressing CHO cell line; type: biochemical
Outline: (§1)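 CHO-cell membranes expressing DOR or KOR (10 µg protein) were incubated for 90 min at 30 °C in assay buffer. The mix held 10 µM GDP, 0.1 nM [35S]GTPγS, and varying test compound or a 3 µM full-agonist reference (SNC80 for DOR, U50,488H for KOR). Nonspecific binding used 10 µM unlabeled GTPγS. Reactions were stopped by rapid vacuum filtration through glass-fibre filters, and bound radioactivity was read by liquid scintillation. Assays ran in triplicate, with 3 independent determinations. EC50 and Emax came from nonlinear one-site fits.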

[2] = test system: Swiss Webster mice; test: Warm water tail immersion; type: in vivo, mouse
[3] = target: T1, KOR (Homo sapiens, UniProt P41145); test: Competitive radioligand binding, KOR; details: ratio of Ki KOR / Ki MOR
Outline: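 Membranes from CHO cells stably expressing a single opioid receptor were incubated with test compound at various concentrations and either [3H]naloxone (MOR) or [3H]norBNI (KOR) for 1 h at 30 °C. Specific binding was the difference between binding without and with 10 µM naltrexone. IC50 came from linear regression of Hill plots, and Ki from Cheng-Prusoff. Selectivity is the KOR Ki/MOR Ki ratio, from three independent experiments.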

[4] = test system: Swiss Webster mice; test: Charcoal gavage intestinal motility assay; type: in vivo, mouse
[5] = test system: Longitudinal Muscle Myenteric Plexus (LMMP) preparations from the guinea pig ileum; test: Electrical field stimulated contractions in LMMP preparations; type: cell-based; details: Figure 8A
[6] = test system: circular muscle of the mouse colon; type: cell-based; details: for Inhibition of morphine-induced contractions: 1 nM antagonist, distal or proximal colon, data not shown; for Antagonism of morphine effects: Figure 6A; for Contractions induced by compound alone: concentrations up to 30 μM, distal and proximal colon preparations
[7] = test system: Swiss Webster mice; test: Acetic acid induced writhing assay; type: in vivo, mouse
[8] = test system: Swiss Webster mice; test: Colonic bead expulsion assay; type: in vivo, mouse
[9] = target: T1, KOR; test: [35S]GTPγS-binding assay in KOR-expressing CHO cell line; type: biochemical
Outline: as §1

[10] = target: T2, MOR (Mus musculus, UniProt P42866); test: [35S]GTPγS-binding assay in low MOR-expressing CHO cell line; type: biochemical
Outline: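 Low-MOR-expressing CHO cell material was incubated for 90 min at 30 °C with varying test compound or 3 µM DAMGO (full-agonist reference). Nonspecific binding used 10 µM unlabeled GTPγS. Reactions were stopped by GF/B vacuum filtration, and bound radioactivity was read by scintillation counting. Triplicates gave 3 independent determinations. EC50 and Emax came from nonlinear one-site fits.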

[11] = target: T2, MOR; details: Emax relative to full agonist DAMGO (100%), ref 9b; cited from earlier work
[12] = target: T1, KOR; details: ref 9b, cited from earlier work
[13] = 10 nM antagonist, proximal colon, Figure 6C
[14] = 100 nM antagonist, distal colon, Figure 6B
[15] = Emax relative to full agonist U50,488H (100%)

## 1-Benzyl-17-Cyclopropylmethyl-3,14β-dihydroxy-4,5α-epoxy-6β-[(4'-pyridyl)acetamido]morphinan [BNAP]
[1]; Emax relative to full agonist SNC80 (100%)
  % max of agonist: 9.2 ± 2.2%
[1]; [35S]GTPγS binding
  EC50: 108 ± 69 nM
[2]; 1.0 μg/5 μL ICV, compared to morphine alone, mice, Figure 4
  Antinociceptive effect of compound alone: did not produce significant antinociception
[2]; 10 mg/kg s.c., any morphine dose tested, mice, Figure 3
  Antagonism of morphine antinociception: did not significantly antagonize morphine antinociception
[2]; 10 mg/kg s.c., mice, Figure 3
  Antinociceptive effect of compound alone: did not produce significant antinociceptive effects
[2]; ICV, increasing concentrations, mice, Figure 4
  Reversal of morphine antinociception: dose dependent reversal of morphine antinociception
[2]; ICV, mice, Figure 4
  Dose giving complete reversal of morphine antinociception: 0.3 μg/5 μL
[3]
  Selectivity (κ/μ): 4.6 (κ/μ)
[4]; charcoal gavage, mice, Figure 7B
  Decrease of intestinal motility: 1.5 fold
[4]; mice
  Reversal of morphine induced inhibition of intestinal motility: unable to reverse morphine induced inhibition of intestinal motility
[5]
  pIC50 for inhibition of EFS contractions: 7.86 ± 0.07
[6]
  Inhibition of morphine-induced contractions: neither NAP nor BNAP showed significant inhibition
  Contractions induced by compound alone: Neither BNAP nor NAP alone at concentrations up to 30 μM induced contractions
[6]; 10 nM antagonist, distal colon
  Antagonism of morphine effects: neither NAP nor BNAP showed significant antagonism
[6]; [13]
  Morphine pD2 in the presence of antagonist: 5.9
[6]; [14]
  Morphine pD2 in the presence of antagonist: 5.2
[6]; 100 nM versus 10 nM antagonist, proximal colon
  Change of morphine pD2 on raising the antagonist concentration: no further reduction of the morphine pD2
[7]; mice with 5-day 75 mg morphine pellet, Figure 9B
  Activity in hypernociceptive model of visceral pain: active at three fold lower concentration
[7]; s.c., naive mice, Figure 9A
  Number of writhes: dose dependently reduced the number of writhes
[8]; BNAP alone 10 mg/kg, mice (naive 17 min)
  Bead expulsion time: 43 min
[8]; given with morphine or 5 or 15 min before morphine
  Antagonism of morphine's effect on bead expulsion: no significant antagonism of morphine's effects was observed
[9]; [15]
  % max of agonist: 45.9 ± 1.7%
[9]; [35S]GTPγS binding
  EC50: 2.9 ± 1.1 nM
[10]; Emax relative to full agonist DAMGO (100%)
  % max of agonist: 14.6% and 14.6 ± 0.9%
[10]; [35S]GTPγS binding
  EC50: 4.84 nM and 4.8 nM

## O=C(N[C@@H]1CC[C@@]2(O)[C@H]3Cc4ccc(O)c5c4[C@@]2(CCN3CC2CC2)[C@H]1O5)c1ccncc1 [NAP, 17-Cyclopropylmethyl-3,14beta-dihydroxy-4,5alpha-epoxy-6beta-(4'-pyridylcarboxamido)morphinan, reference compound]
[11]
  % max of agonist: 22.72 ± 0.84% and 22.7 ± 0.8%
[6]
  Inhibition of morphine-induced contractions: neither NAP nor BNAP showed significant inhibition
  Contractions induced by compound alone: Neither BNAP nor NAP alone at concentrations up to 30 μM induced contractions
[6]; 10 nM antagonist, distal colon
  Antagonism of morphine effects: neither NAP nor BNAP showed significant antagonism
[6]; [13]
  Morphine pD2 in the presence of antagonist: 5.9
[6]; [14]
  Morphine pD2 in the presence of antagonist: 5.3
[12]; [15]
  % max of agonist: 45.5 ± 4.4%
[12]; [35S]GTPγS binding
  EC50: 28.8 ± 14.4 nM

## CN1CC[C@]23c4c5ccc(O)c4O[C@H]2[C@@H](O)C=C[C@H]3[C@H]1C5 [morphine, Morphine, reference compound]
[2]; mouse, in vivo
  Antinociception: dose dependently induced antinociception
[4]; mouse, in vivo
  Decrease of intestinal motility: 3 fold
[8]; mouse, in vivo
  Bead expulsion time: 75 min

## DAMGO [reference compound]
[5]
  pIC50 for inhibition of EFS contractions: 7.67 ± 0.03
